This note sets out measurements from ChEMBL document CHEMBL5325511, “Discovery of N-(4-(Aminomethyl)phenyl)-5-methylpyrimidin-2-amine Derivatives as Potent and Selective JAK2 Inhibitors” (ACS Med Chem Lett, 2023).

By IC50 is commonly meant the point on the concentration scale where inhibition reaches its midpoint. For orientation: half-life means how long it takes for the measured level to halve.

The target of data set [1] is Tyrosine-protein kinase JAK2 (Homo sapiens, UniProt O60674, V617F). As to the kind of experiment: Inhibition of JAK2 V617F mutant in human SET2 cells. Type of data set: cell-based. The method, boiled down: (§1)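 Cell proliferation assay. IC50 is the concentration that inhibits proliferation by 50%, taken from dose–response curves. Mean ± SEM of at least three independent experiments.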

In data set [2] the target is Tyrosine-protein kinase JAK2 (Mus musculus, UniProt Q62120, V617F). Nature of the data set: Inhibition of JAK2 V617F mutant in mouse BaF3 cells. It counts as cell-based. The method, boiled down: as §1
The target in data set [3] is T1, Receptor-type tyrosine-protein kinase FLT3 (Homo sapiens, UniProt P36888).
T1 sequence (P36888 whole entry): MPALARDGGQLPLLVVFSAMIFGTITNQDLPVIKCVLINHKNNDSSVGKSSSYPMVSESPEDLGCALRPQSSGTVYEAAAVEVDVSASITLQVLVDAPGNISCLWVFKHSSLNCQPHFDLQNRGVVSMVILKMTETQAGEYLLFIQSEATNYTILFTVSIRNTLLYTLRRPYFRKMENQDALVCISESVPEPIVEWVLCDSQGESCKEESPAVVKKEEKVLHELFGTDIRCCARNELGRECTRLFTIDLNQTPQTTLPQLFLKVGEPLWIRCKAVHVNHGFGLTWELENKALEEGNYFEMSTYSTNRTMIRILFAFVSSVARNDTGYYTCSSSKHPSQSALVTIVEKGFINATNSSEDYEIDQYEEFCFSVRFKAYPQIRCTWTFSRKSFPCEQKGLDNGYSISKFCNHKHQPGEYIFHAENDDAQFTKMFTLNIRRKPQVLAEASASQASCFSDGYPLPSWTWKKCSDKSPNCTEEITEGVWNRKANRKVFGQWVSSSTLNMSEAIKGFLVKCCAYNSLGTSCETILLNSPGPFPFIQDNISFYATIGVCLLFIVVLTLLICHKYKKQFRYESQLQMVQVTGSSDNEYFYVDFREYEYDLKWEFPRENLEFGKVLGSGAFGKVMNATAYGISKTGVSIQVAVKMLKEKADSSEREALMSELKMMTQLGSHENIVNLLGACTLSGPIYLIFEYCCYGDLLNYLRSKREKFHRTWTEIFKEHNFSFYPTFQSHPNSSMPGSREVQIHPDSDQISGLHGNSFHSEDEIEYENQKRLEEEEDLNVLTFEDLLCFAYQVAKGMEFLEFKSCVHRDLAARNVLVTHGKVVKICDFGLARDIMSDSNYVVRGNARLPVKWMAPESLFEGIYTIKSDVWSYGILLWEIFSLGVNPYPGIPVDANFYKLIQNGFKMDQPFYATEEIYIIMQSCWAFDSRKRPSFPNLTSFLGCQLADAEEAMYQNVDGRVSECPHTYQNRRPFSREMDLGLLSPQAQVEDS
As to the kind of experiment: Inhibition of FLT3 in human MOLM-13 cells. Type of data set: cell-based. The method, boiled down:
as §1

Data set [4] can be described thus: Metabolic stability in human liver microsomes assessed as half life. Type of data set: ADME, Microsome.
Data set [5] deals with T2, Tyrosine-protein kinase JAK2 (Homo sapiens, UniProt O60674). As to the kind of experiment: Inhibition of human JAK2 JH1 expressed in baculovirus infected Sf9 cells assessed as residual activity at 100 nM relative to control.
Data set [6] has as its target Tyrosine-protein kinase JAK1 (Homo sapiens, UniProt P23458). As to the kind of experiment: Inhibition of JAK1 (unknown origin) in presence of Mg/ATP mixture by [gamma p33]-ATP based radiometric assay. The method, boiled down: (§2)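 IC50 values determined by Eurofins Discovery.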
Data set [7] concerns the target T2, Tyrosine-protein kinase JAK2. Nature of the data set: Inhibition of JAK2 (unknown origin) in presence of Mg/ATP mixture by [gamma p33]-ATP based radiometric assay. The method, boiled down: as §2
For data set [8], the target named is T3, Tyrosine-protein kinase JAK3 (Homo sapiens, UniProt P52333).
T3 sequence (P52333 whole entry): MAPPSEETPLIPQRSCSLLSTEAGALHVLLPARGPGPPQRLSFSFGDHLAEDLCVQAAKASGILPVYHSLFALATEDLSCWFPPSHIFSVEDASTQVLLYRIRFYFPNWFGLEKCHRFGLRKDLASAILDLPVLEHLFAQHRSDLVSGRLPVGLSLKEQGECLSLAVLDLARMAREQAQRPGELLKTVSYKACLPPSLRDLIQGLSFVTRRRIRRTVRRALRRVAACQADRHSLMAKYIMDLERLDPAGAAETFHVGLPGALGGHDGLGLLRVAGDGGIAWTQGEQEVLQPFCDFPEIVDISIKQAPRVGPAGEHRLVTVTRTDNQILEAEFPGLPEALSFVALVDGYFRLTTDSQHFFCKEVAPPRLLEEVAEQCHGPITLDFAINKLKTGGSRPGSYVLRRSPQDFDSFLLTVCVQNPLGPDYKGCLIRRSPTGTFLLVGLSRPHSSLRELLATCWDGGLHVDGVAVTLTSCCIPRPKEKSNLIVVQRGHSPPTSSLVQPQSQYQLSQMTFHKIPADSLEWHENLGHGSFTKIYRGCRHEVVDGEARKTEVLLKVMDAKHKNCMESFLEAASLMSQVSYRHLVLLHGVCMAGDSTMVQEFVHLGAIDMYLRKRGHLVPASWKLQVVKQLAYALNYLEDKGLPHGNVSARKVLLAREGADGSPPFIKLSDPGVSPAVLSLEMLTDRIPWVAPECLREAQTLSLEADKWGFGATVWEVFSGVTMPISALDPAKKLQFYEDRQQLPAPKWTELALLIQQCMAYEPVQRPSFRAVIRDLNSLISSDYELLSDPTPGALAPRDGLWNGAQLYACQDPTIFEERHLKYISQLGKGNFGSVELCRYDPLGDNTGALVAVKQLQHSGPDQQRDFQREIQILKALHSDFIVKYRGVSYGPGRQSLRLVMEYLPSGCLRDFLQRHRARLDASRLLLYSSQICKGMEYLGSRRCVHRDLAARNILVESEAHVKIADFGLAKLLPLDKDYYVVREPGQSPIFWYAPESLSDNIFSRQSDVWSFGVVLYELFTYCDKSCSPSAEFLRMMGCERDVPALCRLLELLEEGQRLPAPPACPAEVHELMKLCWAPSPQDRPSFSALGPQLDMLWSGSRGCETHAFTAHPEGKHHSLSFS
As to the kind of experiment: Inhibition of JAK3 (unknown origin) in presence of Mg/ATP mixture by [gamma p33]-ATP based radiometric assay.

For data set [9], the target named is Non-receptor tyrosine-protein kinase TYK2 (Homo sapiens, UniProt P29597). As to the kind of experiment: Inhibition of TYK2 (unknown origin) in presence of Mg/ATP mixture by [gamma p33]-ATP based radiometric assay.
The target in data set [10] is T1, Receptor-type tyrosine-protein kinase FLT3. Nature of the data set: Inhibition of FLT3 (unknown origin) in presence of Mg/ATP mixture by [gamma p33]-ATP based radiometric assay. In a few lines: as §2
Data set [11] is described as follows: Selectivity ratio of IC50 for JAK3 (unknown origin) to IC50 for JAK2 (unknown origin).
Data set [12] can be described thus: Selectivity ratio of IC50 for TYK2 (unknown origin) to IC50 for JAK2 (unknown origin).
Data set [13] can be described thus: Selectivity ratio of IC50 for FLT3 (unknown origin) to IC50 for JAK2 (unknown origin).

Tyrosine-protein kinase JAK2 (Homo sapiens, UniProt O60674, V617F), sequence (O60674 whole entry V617F): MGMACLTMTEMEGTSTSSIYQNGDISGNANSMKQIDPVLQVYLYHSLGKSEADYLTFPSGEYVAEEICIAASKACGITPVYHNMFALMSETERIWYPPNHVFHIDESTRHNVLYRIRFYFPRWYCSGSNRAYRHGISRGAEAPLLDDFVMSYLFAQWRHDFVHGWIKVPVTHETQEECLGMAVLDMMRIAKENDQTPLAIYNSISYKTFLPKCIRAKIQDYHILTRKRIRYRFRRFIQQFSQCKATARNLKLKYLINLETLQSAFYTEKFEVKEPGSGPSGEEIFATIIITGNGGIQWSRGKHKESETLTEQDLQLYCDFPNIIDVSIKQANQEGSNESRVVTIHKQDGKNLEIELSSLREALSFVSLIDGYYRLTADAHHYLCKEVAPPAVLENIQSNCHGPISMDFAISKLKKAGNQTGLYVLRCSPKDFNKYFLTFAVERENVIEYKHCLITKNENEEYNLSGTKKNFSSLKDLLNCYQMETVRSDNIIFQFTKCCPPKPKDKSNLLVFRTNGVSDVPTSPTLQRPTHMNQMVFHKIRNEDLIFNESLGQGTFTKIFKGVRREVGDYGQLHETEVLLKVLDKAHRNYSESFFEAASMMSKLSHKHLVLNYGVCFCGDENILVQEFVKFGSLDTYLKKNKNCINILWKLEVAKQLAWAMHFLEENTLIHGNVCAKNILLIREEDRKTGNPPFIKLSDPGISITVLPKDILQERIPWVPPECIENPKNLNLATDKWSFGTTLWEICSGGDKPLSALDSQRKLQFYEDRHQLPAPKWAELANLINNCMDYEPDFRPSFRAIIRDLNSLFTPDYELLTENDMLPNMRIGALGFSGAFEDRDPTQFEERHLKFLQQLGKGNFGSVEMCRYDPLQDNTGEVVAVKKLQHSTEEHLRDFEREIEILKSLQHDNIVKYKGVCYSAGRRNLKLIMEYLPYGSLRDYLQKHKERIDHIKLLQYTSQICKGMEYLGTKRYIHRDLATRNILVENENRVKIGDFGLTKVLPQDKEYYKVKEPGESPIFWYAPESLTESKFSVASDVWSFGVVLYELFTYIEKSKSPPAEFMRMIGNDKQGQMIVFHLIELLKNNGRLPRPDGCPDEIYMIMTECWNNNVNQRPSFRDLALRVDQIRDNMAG
Non-receptor tyrosine-protein kinase TYK2, sequence (P29597 whole entry): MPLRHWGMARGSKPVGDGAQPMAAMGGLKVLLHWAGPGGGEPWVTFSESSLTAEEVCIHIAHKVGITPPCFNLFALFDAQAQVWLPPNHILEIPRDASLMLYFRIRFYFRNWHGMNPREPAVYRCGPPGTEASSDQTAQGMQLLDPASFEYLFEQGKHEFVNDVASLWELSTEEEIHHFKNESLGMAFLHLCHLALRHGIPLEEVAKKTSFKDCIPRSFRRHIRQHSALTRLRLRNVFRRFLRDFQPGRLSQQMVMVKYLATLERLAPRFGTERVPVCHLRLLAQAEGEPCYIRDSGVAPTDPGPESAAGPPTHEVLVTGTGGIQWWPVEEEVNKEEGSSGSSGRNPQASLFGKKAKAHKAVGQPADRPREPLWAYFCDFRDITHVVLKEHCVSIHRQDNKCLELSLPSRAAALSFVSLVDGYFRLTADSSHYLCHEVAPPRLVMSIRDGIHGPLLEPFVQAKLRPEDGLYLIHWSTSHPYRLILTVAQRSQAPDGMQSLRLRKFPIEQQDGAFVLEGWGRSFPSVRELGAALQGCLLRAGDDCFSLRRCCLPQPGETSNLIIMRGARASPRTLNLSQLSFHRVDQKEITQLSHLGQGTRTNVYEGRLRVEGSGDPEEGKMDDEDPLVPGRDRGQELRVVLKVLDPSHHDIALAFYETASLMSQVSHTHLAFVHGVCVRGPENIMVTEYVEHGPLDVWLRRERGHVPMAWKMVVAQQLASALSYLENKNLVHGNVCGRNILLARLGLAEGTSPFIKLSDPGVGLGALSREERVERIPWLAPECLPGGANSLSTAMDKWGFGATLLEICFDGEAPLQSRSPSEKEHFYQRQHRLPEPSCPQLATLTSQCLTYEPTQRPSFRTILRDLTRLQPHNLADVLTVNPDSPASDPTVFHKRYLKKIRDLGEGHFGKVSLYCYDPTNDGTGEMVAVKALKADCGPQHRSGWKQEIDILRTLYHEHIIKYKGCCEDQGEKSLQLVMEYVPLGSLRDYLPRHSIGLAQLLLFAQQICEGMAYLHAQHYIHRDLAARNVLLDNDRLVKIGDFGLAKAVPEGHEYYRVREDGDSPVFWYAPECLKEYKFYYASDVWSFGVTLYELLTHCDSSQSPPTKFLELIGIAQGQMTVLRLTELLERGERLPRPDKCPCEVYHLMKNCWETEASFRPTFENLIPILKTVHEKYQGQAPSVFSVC
Tyrosine-protein kinase JAK2 (Mus musculus, UniProt Q62120, V617F), sequence (Q62120 as listed by the source V617F): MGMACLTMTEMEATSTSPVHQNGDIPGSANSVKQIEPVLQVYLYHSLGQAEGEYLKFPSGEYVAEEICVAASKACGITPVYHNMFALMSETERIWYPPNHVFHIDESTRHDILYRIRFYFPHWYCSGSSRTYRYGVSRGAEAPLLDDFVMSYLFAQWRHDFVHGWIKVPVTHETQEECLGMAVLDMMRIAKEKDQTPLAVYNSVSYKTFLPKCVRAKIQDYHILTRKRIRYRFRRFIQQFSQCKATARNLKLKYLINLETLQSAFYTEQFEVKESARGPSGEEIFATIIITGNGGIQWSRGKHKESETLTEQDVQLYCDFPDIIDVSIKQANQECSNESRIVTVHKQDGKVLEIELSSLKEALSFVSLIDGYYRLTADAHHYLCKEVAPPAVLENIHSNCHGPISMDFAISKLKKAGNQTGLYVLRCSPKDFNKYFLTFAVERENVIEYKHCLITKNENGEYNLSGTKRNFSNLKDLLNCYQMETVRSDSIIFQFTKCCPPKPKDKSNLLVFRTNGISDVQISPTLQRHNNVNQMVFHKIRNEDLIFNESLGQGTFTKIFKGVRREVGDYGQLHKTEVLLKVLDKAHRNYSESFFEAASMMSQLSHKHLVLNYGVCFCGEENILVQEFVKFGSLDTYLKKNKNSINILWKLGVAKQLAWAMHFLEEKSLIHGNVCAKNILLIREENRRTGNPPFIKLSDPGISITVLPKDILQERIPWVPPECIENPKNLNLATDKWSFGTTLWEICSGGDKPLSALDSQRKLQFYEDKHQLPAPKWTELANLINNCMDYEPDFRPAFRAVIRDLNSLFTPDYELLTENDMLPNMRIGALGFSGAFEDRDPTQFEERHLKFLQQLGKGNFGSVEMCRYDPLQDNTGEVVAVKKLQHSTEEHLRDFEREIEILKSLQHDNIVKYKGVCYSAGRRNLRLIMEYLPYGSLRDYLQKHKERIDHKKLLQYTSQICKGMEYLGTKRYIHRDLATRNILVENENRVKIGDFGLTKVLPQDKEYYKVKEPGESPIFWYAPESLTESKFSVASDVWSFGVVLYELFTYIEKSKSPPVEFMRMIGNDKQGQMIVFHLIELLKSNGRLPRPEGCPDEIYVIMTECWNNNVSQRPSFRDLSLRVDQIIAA
Tyrosine-protein kinase JAK1, sequence (P23458 whole entry): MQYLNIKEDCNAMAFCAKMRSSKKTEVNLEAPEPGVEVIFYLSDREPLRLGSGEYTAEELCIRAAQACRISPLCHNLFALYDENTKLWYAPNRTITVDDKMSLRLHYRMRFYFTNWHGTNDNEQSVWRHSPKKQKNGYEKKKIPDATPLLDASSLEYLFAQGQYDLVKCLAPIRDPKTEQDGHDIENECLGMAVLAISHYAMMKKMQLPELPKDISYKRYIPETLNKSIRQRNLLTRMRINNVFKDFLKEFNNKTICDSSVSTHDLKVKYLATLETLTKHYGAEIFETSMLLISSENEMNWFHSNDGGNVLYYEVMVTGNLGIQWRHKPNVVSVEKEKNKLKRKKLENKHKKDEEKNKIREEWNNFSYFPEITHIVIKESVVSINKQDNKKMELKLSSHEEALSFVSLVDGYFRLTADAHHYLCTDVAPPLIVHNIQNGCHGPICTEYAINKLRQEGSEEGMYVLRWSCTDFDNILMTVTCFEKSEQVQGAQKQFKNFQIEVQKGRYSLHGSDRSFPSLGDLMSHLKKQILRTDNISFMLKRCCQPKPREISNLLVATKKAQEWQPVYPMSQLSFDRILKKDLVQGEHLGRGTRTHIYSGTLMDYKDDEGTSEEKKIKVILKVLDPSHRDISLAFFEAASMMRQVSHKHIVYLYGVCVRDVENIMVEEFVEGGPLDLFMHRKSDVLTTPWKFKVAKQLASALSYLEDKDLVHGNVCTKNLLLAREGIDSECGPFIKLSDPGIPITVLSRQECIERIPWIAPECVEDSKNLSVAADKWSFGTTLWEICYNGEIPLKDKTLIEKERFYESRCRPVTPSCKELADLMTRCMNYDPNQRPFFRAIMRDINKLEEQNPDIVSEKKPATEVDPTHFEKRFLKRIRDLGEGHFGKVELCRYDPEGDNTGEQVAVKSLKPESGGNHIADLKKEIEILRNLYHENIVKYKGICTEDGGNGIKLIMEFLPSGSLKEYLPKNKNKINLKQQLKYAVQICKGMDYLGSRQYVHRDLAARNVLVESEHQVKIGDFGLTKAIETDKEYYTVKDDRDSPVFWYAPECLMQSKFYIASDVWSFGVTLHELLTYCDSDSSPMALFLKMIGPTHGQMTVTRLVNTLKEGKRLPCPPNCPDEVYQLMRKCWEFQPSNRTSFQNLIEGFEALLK
T2 sequence (O60674 whole entry): as the sequence (O60674 whole entry V617F) above, with F617V counted along it

Turning to `Cc1cnc(Nc2ccc(CNC(=O)CCCN(C)C)cc2)nc1-c1cnn(C(C)C)c1`, the results for the IC50 in data set [1], in [2] and in data set [3] were 1960 nM, 870 nM and 5840 nM, respectively. Further, the half-life in data set [4] was determined as 76.3 min. Further, in [5], the Activity worked out at 55%.
With `Cc1cnc(Nc2ccc(CCNC(=O)CCCl)cc2)nc1-c1cnn(C(C)C)c1`, the IC50 in [1] is 5620 nM; in [2] it was 2200 nM; in [3] it was greater than 10000 nM. Moreover, in data set [4], the half-life was 40.3 min. Besides, the Activity in data set [5] was 67%.
For `Cc1cnc(Nc2ccc(CNC(=O)CCCl)cc2)nc1-c1cnn(C(C)C)c1` the same measures were 985 nM, 385 nM, 5560 nM, 44.5 min and 45%.
On the same counts, the results for `C=CS(=O)(=O)NCCc1ccc(Nc2ncc(C)c(-c3cnn(C(C)C)c3)n2)cc1` are 761 nM, 169 nM, 1800 nM, 88.6 min and 30%.
On the same counts, the results for `CCCS(=O)(=O)NCc1ccc(Nc2ncc(C)c(-c3cnn(C(C)C)c3)n2)cc1` are 108 nM, 101 nM, 885 nM, greater than 120 min and 10%.
`Cc1cnc(Nc2ccc(CNC(=O)/C=C/C(=O)c3ccccc3)cc2)nc1-c1cnn(C(C)C)c1`: the IC50 in data set [1] worked out at 563 nM; in [2], 87.5 nM; in [3] it was 756 nM; in data set [6] it was 43 nM; in data set [7], 7 nM; in data set [8], 54 nM. For the same compound, the IC50 turned out to be 43 nM in data set [9] and 108 nM in data set [10]. Moreover, the half-life in data set [4] was 54.8 min. Further, the values for the Ratio IC50 in [11], in data set [12] and in data set [13] were 7.7, 6.1 and 15.4, respectively. In addition, in data set [5], the Activity amounted to 5%.
Turning to `CCCCS(=O)(=O)NCc1ccc(Nc2ncc(C)c(-c3cnn(C(C)C)c3)n2)cc1`, the results for the IC50 in data set [1], in [2] and in [3] were 421 nM, 182 nM and 1670 nM, respectively. Further, in [4], the half-life turned out to be 98.3 min. In addition, in data set [5], the Activity came to 15%.
Regarding `C=CC(=O)NCc1ccc(Nc2ncc(C)c(-c3cnn(C(C)C)c3)n2)cc1`, the half-maximal inhibitory concentration (IC50) in data set [1] came to 245 nM; in data set [2], 129 nM; in data set [3], 1760 nM; in [6], 106 nM; in data set [7], 8 nM; in data set [8], 208 nM. Also, the IC50 in [9] amounted to 77 nM; in [10], 320 nM. Also, the half-life in data set [4] stood at 108 min. Further, the Ratio IC50 in data set [11] is 41.6; in [12], 9.6; in [13], 40. In addition, in [5], the Activity came out at 13%.
On to `Cc1cnc(Nc2ccc(CNC(=O)CCl)cc2)nc1-c1cnn(C(C)C)c1`, for which the half-maximal inhibitory concentration (IC50) was found to be 150 nM in data set [1]; 98.1 nM in data set [2]; 961 nM in data set [3]; 73 nM in [6]; 3 nM in [7]; 166 nM in data set [8]. In addition, the IC50 in [9] was 33 nM; in data set [10], 206 nM. Moreover, the half-life in data set [4] came to 43.2 min. In addition, the results for the Ratio IC50 in data set [11], in data set [12] and in data set [13] were 55.3, 10 and 68.7, respectively. Besides, the Activity in [5] is 6%.
For the compound `Cc1cnc(Nc2ccc(CCNC(=O)/C=C/CN(C)C)cc2)nc1-c1cnn(C(C)C)c1`, the concentration for half-maximal inhibition (IC50) in data set [1] is 2190 nM; in data set [2], 1140 nM; in data set [3] it was greater than 10000 nM. Further, in [4], the half-life came to 54.1 min. Further, the Activity in data set [5] is 64%.
On to `Cc1cnc(Nc2ccc(CNC(=O)C3CC3)cc2)nc1-c1cnn(C(C)C)c1`, for which the half-inhibitory concentration (IC50) amounted to 205 nM in data set [1]; 72 nM in data set [2]; 1280 nM in data set [3]; 87 nM in data set [6]; 4 nM in data set [7]; 156 nM in [8]. Further, the IC50 in data set [9] worked out at 62 nM; in data set [10], 311 nM. The half-life in data set [4] is greater than 120 min. The Ratio IC50 in data set [11] is 39; in data set [12] it was 15.5; in data set [13], 77.7. In addition, in data set [5], the Activity was 9%.
Take `Cc1cnc(Nc2ccc(CCNC(=O)CCl)cc2)nc1-c1cnn(C(C)C)c1`: the IC50 in [1] worked out at 1550 nM; in data set [2] it was 372 nM; in data set [3], 1680 nM. Moreover, the half-life in data set [4] came to 29.6 min. In addition, the Activity in data set [5] came out at 48%.
For `Cc1cnc(Nc2ccc(CCNC(=O)/C=C/C(=O)c3ccccc3)cc2)nc1-c1cnn(C(C)C)c1` the same measures were 279 nM, 178 nM, 882 nM, 34.2 min and 34%.
For `Cc1cnc(Nc2ccc(CCNC(=O)CCCN(C)C)cc2)nc1-c1cnn(C(C)C)c1` the same measures were 5230 nM, 3310 nM, greater than 10000 nM, 60.3 min and 77%.
As for `Cc1cnc(Nc2ccc(CNC(=O)/C=C/CN(C)C)cc2)nc1-c1cnn(C(C)C)c1`, the results for the IC50 in data set [1], in data set [2] and in [3] were 880 nM, 265 nM and 826 nM, respectively. The half-life in data set [4] is 65.4 min. Besides, the Activity in [5] was 35%.
